This is a sample that favours compounds with a hit; in the whole collection about 2.6% have one here.
TAAR1 ag: human TAAR1 agonists, primary screen, Fluo-8 calcium fluorescence, CHO RD-HGA16 cells; AID 624467, 2012; Trace amine-associated receptor 1 (Homo sapiens), Q96RJ0; activation, % at 3 µM; vehicle wells 0%, saturating PEA agonist 100%; 360,000 compounds, 0.99% hits;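 active = activation above the mean activation of all test compounds in the run plus 3 SD, cut at about 38% in these data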
Target sequence (Q96RJ0 whole entry, looked up): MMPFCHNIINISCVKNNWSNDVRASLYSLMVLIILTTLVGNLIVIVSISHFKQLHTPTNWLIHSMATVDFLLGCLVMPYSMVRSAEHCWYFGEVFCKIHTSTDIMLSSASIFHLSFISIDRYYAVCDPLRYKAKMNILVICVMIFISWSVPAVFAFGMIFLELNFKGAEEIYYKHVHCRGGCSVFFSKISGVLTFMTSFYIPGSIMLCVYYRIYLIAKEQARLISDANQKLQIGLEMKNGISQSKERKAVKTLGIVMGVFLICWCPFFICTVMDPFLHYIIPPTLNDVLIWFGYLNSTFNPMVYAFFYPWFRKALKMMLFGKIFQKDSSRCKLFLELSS
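Signal – calcium-sensitive Fluo-8 signal, excitation 470-495, emission 515-575 nm · System – RD-HGA16 (CHO) cells co-expressing Gα16 and hTAAR1 · Incubation – 17-24 h seeding, 75 min 37 °C dye, 30 min RT · Compound dosing – 3 µM single concentration · Repeats – no replicates (n 1)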
TAAR1 antag: human TAAR1 antagonists, primary screen, Fluo-8 calcium fluorescence, CHO RD-HGA16 cells. Trace amine-associated receptor 1 (Homo sapiens), Q96RJ0. antagonist. inhibition, % at 3 µM. 360,000 compounds, 1.5% hits. AID 624466, 2012;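 active = inhibition above a per-plate cutoff, the mean inhibition of test compounds on that plate plus 3 SD, cut at about 49% in these data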;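 note: 0% = DMSO plus EC80 beta-PEA response and 100% = DMSO alone without agonist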
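System: RD-HGA16 CHO cells with stable hTAAR1 and Gα16 | Probe or stimulus: EC80 β-phenethylamine stimulus | Dosing: 3 µM, single point | Times: Dye loading 75 min at 37 °C, then 30 min room temperature | Measured by: Fluo-8 calcium-sensitive fluorescence | Read-out basis: % inhibition of agonist calcium response | Replicates: n of 1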
VLA-4 inh: inhibition in human VLA-4 binding assay, primary screen, VLA-4 allosteric modulator project, MLPCN library, flow cytometry, VLA-4 expressing cells; Integrin alpha-4 (Homo sapiens), P13612; ligand binding flow cytometry; inhibition, % (about 7 µM as worked out from the volumes in the protocol); 330,000 compounds, 0.2% hits; AID 2557, 2010; in the data active = inhibition above about 50%
Platelet DG rel: inhibitors of platelet dense granule secretion, primary screen, cell-based, MLPCN, human platelets; human platelet-rich plasma, SFLLRN dense granule ATP release, luminescence; inhibition, %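 (compounds screened at 7.5 µM in platelet-rich plasma)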; 300,000 compounds, 0.22% hits;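 active = mean replicate score, as percent of positive control, at or above 50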
Rce1 inhib: yeast Rce1p protease inhibitors, primary screen, biochemical, fluorescence, cell-free homogeneous | CAAX prenyl protease 2 (Saccharomyces cerevisiae (strain ATCC 204508 / S288c)), Q03530 | yeast membranes, quenched prenylated peptide cleavage fluorescence | calls only | 290,000 compounds, 0.27% hits;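 active = fall in fluorescence gain of 50% or more versus controls, with final raw signal at or below 3038400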;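 note: plate controls were neutral control wells for no effect and wells lacking membranes for full effect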
Target sequence (Q03530 whole entry, looked up): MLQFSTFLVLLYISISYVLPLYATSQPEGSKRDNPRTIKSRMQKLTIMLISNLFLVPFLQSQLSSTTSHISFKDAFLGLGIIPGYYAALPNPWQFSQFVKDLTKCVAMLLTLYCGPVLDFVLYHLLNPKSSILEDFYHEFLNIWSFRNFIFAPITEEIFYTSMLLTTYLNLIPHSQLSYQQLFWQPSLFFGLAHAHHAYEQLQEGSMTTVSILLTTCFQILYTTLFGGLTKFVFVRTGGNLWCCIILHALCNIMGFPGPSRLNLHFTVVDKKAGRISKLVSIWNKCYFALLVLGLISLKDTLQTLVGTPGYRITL
An asterisk follows results filed as active; i = inactive; . = no result given; + = active, no number.

SMILES	TAAR1 ag	TAAR1 antag	VLA-4 inh	Platelet DG rel	Rce1 inhib
COc1ccc(OCC(=O)Nc2ccccc2C(=O)NC2CC2)cc1	12.9	18.1	-4.0	.	.
COc1ccc(OC)c(S(=O)(=O)Nc2cc3c4c(c2)C(C)C(=O)N4CCC3)c1 (centres undefined)	0.6	6.7	9.1	-4.7	i
COCCCNc1ccn2nc(-c3ccc(OCc4ccccc4)cc3)cc2n1	10.9	56.3*	.	.	.
O=C(NCCc1ccc(Cl)cc1)Nc1ccc(Cl)cc1	42.3*	29.6	18.3	-7.7	.
CN(C)c1ccc(N/C=C/C(=O)c2ccccc2)cc1	5.3	25.5	2.8	88.4*	i
CCn1c(SCc2nc(-c3cccs3)no2)nnc1-c1c[nH]c2ccccc12	18.3	49.7*	15.4	-1.6	i
CC(C)CSC1=NSC2=NC(=O)/C(=C\c3ccccc3)C(=N)N12	2.9	-7.7	22.5	8.7	i
COc1ccc(C2/C=C\CN(C(=O)c3ccc(C)cc3)[C@H](Cc3ccccc3)C(=O)N2Cc2ccc(F)cc2)cc1 (some centres undefined)	.	.	11.2	3.1	+
CNC(=O)COc1ccc(S(=O)(=O)Nc2ccc(C)cc2)cc1	2.4	-1.3	9.9	7.3	i
CC(C)(C)OC(=O)N(CC1CCNCC1)C(=O)c1[nH]c(C(F)(F)F)nc1-c1ccccc1	0.8	-2.1	.	.	.
OC(CNC1CCCCC1)CON=C1CCSc2c(Cl)cccc21 (centres undefined)	39.5*	18.3	.	.	.
COC(=O)C1=C(C)N(Cc2ccccc2)C(=NCc2cccc(C(F)(F)F)c2)N[C@H]1c1cccc(F)c1	41.5*	34.5	.	3.9	i
Clc1nccnc1N/N=C/c1ccc(Br)cc1	5.3	-9.1	0.0	40.1	i
O=C(N/N=C/c1ccc(Br)s1)c1ccco1	6.6	-8.0	5.6	19.2	i
COc1ccc(NC(=O)C2=CC(c3ccc(C)cc3)=NS(=O)(=O)N2C)cc1OC	4.3	1.3	-8.8	-7.2	i
Cc1nc(N2CCN(Cc3ccc4c(c3)OCO4)CC2)c2cc(-c3ccccc3)sc2n1	-1.6	-18.0	10.9	-2.3	i
CCOc1ncccc1C(=O)N1CCN(C(c2ccccc2)c2ccccc2)CC1	1.8	14.1	-8.6	0.2	i
COc1cccc(/C=N/NC(=O)c2nnn(-c3nonc3N)c2C(C)C)c1OCc1ccc(F)cc1	.	.	-0.3	-7.3	+
Cc1ccc(NS(=O)(=O)c2ccc(C(=O)N3CCCCCCC3)cc2)cc1	54.2*	18.2	16.1	14.0	i
Cc1cc(NS(=O)(=O)c2ccccc2)c([N+](=O)[O-])cc1C	-1.6	-14.8	-2.2	-0.7	+
O=C(Nc1ccc(-c2nc3ccccc3o2)cc1)C1CCCO1 (centres undefined)	4.1	5.2	-1.5	55.8*	i
C/C(=N\NC(=O)c1cc(O)ccc1O)c1cccc(NC(=O)c2ccc(Cl)cc2)c1	5.3	51.3*	0.2	3.1	i
CC1(C(=O)NS(=O)(=O)c2ccc(Br)cc2)CCN1C(=O)Cc1ccsc1 (centres undefined)	0.6	-2.3	.	.	.
CC(C)Cn1c(N)c(C(=O)COC(=O)CCNS(=O)(=O)c2ccccc2)c(=O)n(C)c1=O	11.3	50.5*	2.9	4.8	i
OC1C2COC(O2)C2OC(c3ccccc3)OC12 (centres undefined)	0.4	-3.2	.	.	.
SMILES	TAAR1 ag	TAAR1 antag	VLA-4 inh	Platelet DG rel	Rce1 inhib
O=C1NC(=S)/C(=C\c2ccc(-c3ccccc3Cl)o2)S1	9.5	50.1*	-3.5	1.1	i
COc1ccc(CCC(=O)NCCS(=O)(=O)N2CCN(c3ccccc3)CC2)cc1	6.5	21.4	0.5	-4.4	i
CC(C(=O)NC1CCCC1)N(C(=O)Cn1nnc(-c2ccc(F)cc2)n1)c1ccccc1F (centres undefined)	19.2	51.6*	-1.3	-4.2	i
COc1ccc(-c2cc(C(F)(F)F)nc(SCC(=O)N(C)Cc3cn(C)nc3C)n2)cc1OC	1.9	3.8	11.4	8.0	+
Cc1cc(OCCCC(=O)Nc2cccc(-n3cnnn3)c2)ccc1Cl	6.9	59.9*	-3.4	-3.9	i
CC(=O)Nc1cccc(NC(=O)Nc2ccc(C(C)=O)cc2)c1	4.8	-0.5	35.0	-1.6	i
CCCCCc1nc(N)c(C#N)c(-c2ccco2)c1CCCC	3.2	21.6	4.8	-0.9	i
COCCn1c(N)c(C(=O)NCC2CCCO2)c2nc3ccccc3nc21 (centres undefined)	14.5	48.7*	-25.0	0.1	i
CN(Cc1ccccc1)C(=O)Nc1c(Cl)cccc1Cl	0.5	-13.6	.	.	.
CC(=O)Nc1ccc(Sc2ncccc2C(=O)Nc2cc(Cl)cc(Cl)c2)cn1	31.5	32.8	2.7	7.0	i
COc1ccc(C(=O)OCC(=O)Nc2sccc2C(N)=O)cc1[N+](=O)[O-]	29.0	55.5*	-2.9	.	.
Cc1ccc2nc(-c3ccccn3)[nH]c2c1	-0.9	-3.6	-6.7	58.1*	i
O=C(Nc1cc(S(=O)(=O)N2CCCCC2)ccc1Oc1ccccc1)C1=COCCO1	0.3	-8.1	11.9	13.7	i
CC(C)C(=NO)c1ccccc1	-0.1	-0.4	.	.	.
CC1(C)CC(=O)C=C(c2ccc(COC(=O)Cc3ccccc3)cc2)C1=O	2.1	16.2	.	.	.
Cc1ccc2c(=O)n3c(nc2c1)C(CC(C)C)NC(=O)c1ccc(Cl)cc1-3 (centres undefined)	8.6	5.3	8.5	.	.
O=C(Cn1c(=O)oc2ccccc21)Nc1ccc(S(=O)(=O)N2CCCCC2)cc1	25.9	2.8	4.9	-7.8	i
O=C(c1ccccc1)c1ccc(C(=O)N2CCN(c3ccccc3O)CC2)cc1	4.2	27.3	.	.	.
CCOc1ccc(C(C)NC(=S)NCc2ccc(F)cc2)cc1 (centres undefined)	13.7	3.9	0.2	1.6	i
Cc1cc(S(=O)(=O)Nc2ccc(C(=O)NCC3CCCO3)cc2)ccc1F (centres undefined)	0.6	11.3	10.3	.	.
CN1CCN(c2ccc(C(F)(F)F)cc2NC(=O)Nc2ccccc2)CC1	52.5*	28.8	1.7	1.6	i
Cc1cc(Nc2cccc(Cl)c2)nc(NCc2ccccc2)n1	37.7*	0.5	-0.2	9.3	i

Compound activity as filed in PubChem BioAssay.
